In brackets after ≈: the same amount, converted by molar mass.
What was measured:
Type in all cases: functional
Candida albicans [1] = experiment: Antifungal activity against Candida albicans ATCC 90028 after 24 hrs by two-fold broth microdilution method; conditions: ATCC 90028, 24 h
Summary of the method: (§1)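 Strains subcultured one day before testing; colonies suspended in sterile water and adjusted to 0.5 McFarland (1.5 × 10^8 cfu/ml). Two-fold dilutions in MHB (medium pH 7.4 ± 0.1), final 200 to 0.39 µg/ml. Incubated 37 ± 1 °C for 24 h, then resazurin (0.4 mg/ml) added for a further 5 h. MIC read by colour: blue = no growth, pink = growth.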

Candida albicans [2] = experiment: Antifungal activity against Candida albicans clinical isolate after 24 hrs by two-fold broth microdilution method; summary of the method: as §1
Cryptococcus neoformans [3] = experiment: Antifungal activity against […] ATCC 66031 after 24 hrs by two-fold broth microdilution method; conditions: ATCC 66031, 24 h; summary of the method: as §1
Cryptococcus neoformans [4] = experiment: Antifungal activity against […] clinical isolate after 24 hrs by two-fold broth microdilution method; summary of the method: as §1
Aspergillus niger = experiment: Antifungal activity against Aspergillus niger ATCC 16404 after 24 hrs by two-fold broth microdilution method; conditions: ATCC 16404, 24 h; summary of the method: as §1
Staphylococcus aureus = experiment: Antibacterial activity against Staphylococcus aureus ATCC 25923 after 24 hrs by two-fold broth microdilution method; conditions: ATCC 25923, 24 h; summary of the method: as §1
Bacillus subtilis = experiment: Antibacterial activity against Bacillus subtilis ATCC 6051 after 24 hrs by two-fold broth microdilution method; conditions: ATCC 6051, 24 h; summary of the method: as §1
Escherichia coli = experiment: Antibacterial activity against Escherichia coli ATCC 35218 after 24 hrs by two-fold broth microdilution method; conditions: ATCC 35218, 24 h; summary of the method: as §1
Pseudomonas aeruginosa = experiment: Antibacterial activity against Pseudomonas aeruginosa ATCC 27853 after 24 hrs by two-fold broth microdilution method; conditions: ATCC 27853, 24 h; summary of the method: as §1
[5] = Cytotoxicity against human OVCAR3 cells; conditions: OVCAR-3
MCF7 = experiment: Cytotoxicity against human MCF7 cells
[6] = Cytotoxicity against human HL60 cells; conditions: HL-60
Candida albicans [7] = experiment: Antimicrobial activity against Candida albicans
Candida tropicalis = experiment: Antimicrobial activity against Candida tropicalis
Cryptococcus neoformans [8] = experiment: Antimicrobial activity against […]

Structure (SMILES)	MIC (Candida albicans [1])	MIC (Candida albicans [2])	MIC (Cryptococcus neoformans [3])	MIC (Cryptococcus neoformans [4])	MIC (Aspergillus niger)	MIC (Staphylococcus aureus)	MIC (Bacillus subtilis)	MIC (Escherichia coli)	MIC (Pseudomonas aeruginosa)	MIC (Candida albicans [7])	MIC (Candida tropicalis)	MIC (Cryptococcus neoformans [8])	GI50 [5]	GI50 (MCF7)	GI50 [6]
O=C(/C=C/c1c(-c2ccc(Br)cc2)nc2sc(-c3ccccc3)nn12)c1ccccc1	> 200 µg/mL	> 200 µg/mL	25 µg/mL (≈ 51.4 µM)	200 µg/mL (≈ 411 µM)	> 200 µg/mL	> 200 µg/mL	> 200 µg/mL	> 200 µg/mL	> 200 µg/mL						
CC1=NN2C(=NC(C)C2C(=O)NNc2ccc(O)cc2)S1 (stereo not drawn)													5.51 µM	4.51 µM	4.5 µM
O=C(/C=C/c1c(-c2ccc(Br)cc2)nc2sc(-c3ccccc3)nn12)c1cccs1	200 µg/mL (≈ 406 µM)	> 200 µg/mL	6.25 µg/mL (≈ 12.7 µM)	6.25 µg/mL (≈ 12.7 µM)	> 200 µg/mL	> 200 µg/mL	> 200 µg/mL	> 200 µg/mL	> 200 µg/mL						
COc1ccc(-c2nn3c(/C=C/C(=O)c4cccs4)c(-c4ccc(Br)cc4)nc3s2)cc1	100 µg/mL (≈ 191 µM)	> 200 µg/mL	25 µg/mL (≈ 47.9 µM)	200 µg/mL (≈ 383 µM)	> 200 µg/mL	> 200 µg/mL	> 200 µg/mL	> 200 µg/mL	> 200 µg/mL						
COc1ccc(-c2nn3cc(-c4ccc(Br)cc4)nc3s2)cc1OC										6.25 µg/mL (≈ 15 µM)	12.5 µg/mL (≈ 30 µM)	6.25 µg/mL (≈ 15 µM)			
O=C(/C=C/c1c(-c2ccc(Br)cc2)nc2sc(-c3ccccc3Cl)nn12)c1ccccc1	> 200 µg/mL	> 200 µg/mL	12.5 µg/mL (≈ 24 µM)	12.5 µg/mL (≈ 24 µM)	> 200 µg/mL	> 200 µg/mL	> 200 µg/mL	100 µg/mL (≈ 192 µM)	> 200 µg/mL						
COc1ccc(-c2nn3c(/C=C/C(=O)c4ccccc4)c(-c4ccc(Br)cc4)nc3s2)cc1	50 µg/mL (≈ 96.8 µM)	> 200 µg/mL	3.12 µg/mL (≈ 6.05 µM)	12.5 µg/mL (≈ 24.2 µM)	> 200 µg/mL	> 200 µg/mL	> 200 µg/mL	200 µg/mL (≈ 387 µM)	> 200 µg/mL						
O=C(/C=C/c1c(-c2ccc(Br)cc2)nc2sc(-c3ccccc3Br)nn12)c1cccs1	> 200 µg/mL	> 200 µg/mL	3.12 µg/mL (≈ 5.47 µM)	12.5 µg/mL (≈ 21.9 µM)	> 200 µg/mL	> 200 µg/mL	> 200 µg/mL	> 200 µg/mL	> 200 µg/mL						
COc1ccc(-c2nn3c(/C=C/C(=O)c4ccc(C)cc4)c(-c4ccc(Br)cc4)nc3s2)cc1	200 µg/mL (≈ 377 µM)	> 200 µg/mL	1.56 µg/mL (≈ 2.94 µM)	3.12 µg/mL (≈ 5.89 µM)	> 200 µg/mL	> 200 µg/mL	> 200 µg/mL	200 µg/mL (≈ 377 µM)	> 200 µg/mL						
O=C(/C=C/c1c(-c2ccc(Br)cc2)nc2sc(-c3ccccc3Cl)nn12)c1cccs1	50 µg/mL (≈ 94.9 µM)	> 200 µg/mL	200 µg/mL (≈ 380 µM)	200 µg/mL (≈ 380 µM)	> 200 µg/mL	> 200 µg/mL	> 200 µg/mL	> 200 µg/mL	> 200 µg/mL						

Now from value to compound, other results behind:

MIC (Candida albicans [1])	MIC (Candida albicans [2])	MIC (Cryptococcus neoformans [3])	MIC (Cryptococcus neoformans [4])	MIC (Aspergillus niger)	MIC (Staphylococcus aureus)	MIC (Bacillus subtilis)	MIC (Escherichia coli)	MIC (Pseudomonas aeruginosa)	MIC (Candida albicans [7])	MIC (Candida tropicalis)	MIC (Cryptococcus neoformans [8])	Structure (SMILES)	GI50 [5]	GI50 (MCF7)	GI50 [6]
25 µg/mL (≈ 55.1 µM)	50 µg/mL (≈ 110 µM)	100 µg/mL (≈ 221 µM)	> 200 µg/mL	100 µg/mL (≈ 221 µM)	200 µg/mL (≈ 441 µM)	200 µg/mL (≈ 441 µM)	200 µg/mL (≈ 441 µM)	25 µg/mL (≈ 55.1 µM)				COc1ccc(-c2nn3c(/C=N/C4CC4)c(-c4ccc(Br)cc4)nc3s2)cc1			
25 µg/mL (≈ 54.6 µM)	50 µg/mL (≈ 109 µM)	100 µg/mL (≈ 218 µM)	> 200 µg/mL	100 µg/mL (≈ 218 µM)	200 µg/mL (≈ 437 µM)	200 µg/mL (≈ 437 µM)	200 µg/mL (≈ 437 µM)	50 µg/mL (≈ 109 µM)				Clc1ccccc1-c1nn2c(/C=N/C3CC3)c(-c3ccc(Br)cc3)nc2s1			
25 µg/mL (≈ 42.3 µM)	50 µg/mL (≈ 84.6 µM)	100 µg/mL (≈ 169 µM)	> 200 µg/mL	100 µg/mL (≈ 169 µM)	200 µg/mL (≈ 338 µM)	200 µg/mL (≈ 338 µM)	200 µg/mL (≈ 338 µM)	50 µg/mL (≈ 84.6 µM)				Brc1ccc(-c2nc3sc(-c4ccc(I)cc4)nn3c2/C=N/C2CCCCC2)cc1			
25 µg/mL (≈ 47.5 µM)	> 200 µg/mL	12.5 µg/mL (≈ 23.7 µM)	12.5 µg/mL (≈ 23.7 µM)	> 200 µg/mL	> 200 µg/mL	> 200 µg/mL	> 200 µg/mL	> 200 µg/mL				O=C(/C=C/c1c(-c2ccc(Br)cc2)nc2sc(-c3ccc(Cl)cc3)nn12)c1cccs1			
25 µg/mL (≈ 50 µM)	> 200 µg/mL	25 µg/mL (≈ 50 µM)	100 µg/mL (≈ 200 µM)	> 200 µg/mL	> 200 µg/mL	> 200 µg/mL	> 200 µg/mL	> 200 µg/mL				Cc1ccc(C(=O)/C=C/c2c(-c3ccc(Br)cc3)nc3sc(-c4ccccc4)nn23)cc1			
